# From ChEMBL document CHEMBL3792359, “Discovery of Orally Available Prodrugs of the Glutamate Carboxypeptidase II (GCPII) Inhibitor 2-Phosphonomethylpentanedioic Acid (2-PMPA)” (J Med Chem, 2016)
# Legend:
# [1] = Metabolic stability in human plasma assessed as compound remaining at 10 uM after 1 hr by LC/MS/MS analysis; type: ADME, cell-free; conditions: read-out: Stability
# How it was run: (§1)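 Prodrug at 10 µM spiked into mouse or human plasma or liver microsomes, incubated at 37 °C on an orbital shaker. Triplicate aliquots taken at 0, 30 and 60 min, quenched with 3 volumes of ice-cold acetonitrile containing losartan internal standard, vortexed, spun 12000 g for 10 min. Parent disappearance followed by LC/MS/MS and reported as % remaining at 1 h.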
# [2] = Metabolic stability in human liver microsomes assessed as compound remaining at 10 uM after 1 hr by LC/MS/MS analysis; type: ADME; conditions: read-out: Stability; how it was run: as §1
# [3] = Metabolic stability in mouse plasma assessed as compound remaining at 10 uM after 1 hr by LC/MS/MS analysis; type: ADME, cell-free; conditions: read-out: Stability; how it was run: as §1
# [4] = Metabolic stability in mouse liver microsomes assessed as compound remaining at 10 uM after 1 hr by LC/MS/MS analysis; type: ADME; conditions: read-out: Stability; how it was run: as §1
# Plasma [5] = assay: Prodrug activation in mouse plasma assessed as 2-phosphonomethylpentanedioic acid formation at 30 mg/kg administered via oral gavage after 30 mins by LC/MS/MS analysis; type: organism-based; conditions: in vivo, 0.5 h
# How it was run: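 Mice given prodrug orally at 30 mg/kg (equivalent of 1), 10 mL/kg volume; blood taken at 30 min, N=3. Plasma extracted with methanol containing 2-PMSA internal standard. Released 1 measured selectively after mild MTBSTFA derivatization (~60 °C, 40 min) by LC/MS/MS. Total prodrug plus metabolites measured separately after n-butanol/3N HCl derivatization (60°C, 30 min), which converts all species to butyl esters of 1.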
# Mus musculus [6] = assay: Tmax in mouse assessed as 2-phosphonomethylpentanedioic acid at 30 mg/kg administered via oral gavage measured after 15 mins to 4 hrs by LC/MS/MS analysis; type: ADME, organism-based; conditions: in vivo
# How it was run: (§2)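 Mice dosed orally at 30 mg/kg (equivalent of 1), 10 mL/kg dosing volume. Cardiac-puncture blood at 0, 15, 30 min, 1, 2, 4 h, n=3 per time point; plasma stored at -80°C. Methanol precipitation with 2-PMSA internal standard, then mild MTBSTFA derivatization (~60 °C, 40 min) so only free 1 is measured by LC/MS/MS. Cmax/Tmax observed; AUC to last sample by log-linear trapezoidal rule.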
# Canis familiaris [7] = assay: Tmax in beagle dog assessed as 2-phosphonomethylpentanedioic acid at 10 mg/kg administered via oral gavage measured after 30 mins to 8 hrs by LC/MS/MS analysis; type: ADME, organism-based, Canis lupus familiaris; conditions: in vivo
# How it was run: (§3)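 Single beagle dog given oral dose of 10 mg/kg (expressed as equivalent of 1). Jugular venipuncture blood at 0, 30 min, 1, 2, 4, 6, 8 h into potassium oxalate/NaF tubes, kept on wet ice, spun 3000 x g, 4°C, 5 min; plasma frozen at -60 to -80°C. LC/MS/MS. Cmax and Tmax taken as observed values; AUC to last sample by log-linear trapezoidal rule.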
# Mus musculus [8] = assay: AUC (0 to t) in mouse assessed as 2-phosphonomethylpentanedioic acid at 30 mg/kg administered via oral gavage measured after 15 mins to 4 hrs by LC/MS/MS analysis; type: ADME, organism-based; design: time upper 4 hr, dose 30 mg/kg, time lower 0.25 hr, route oral; conditions: in vivo; how it was run: as §2
# Canis familiaris [9] = assay: Cmax in beagle dog assessed as 2-phosphonomethylpentanedioic acid at 10 mg/kg administered via oral gavage measured after 30 mins to 8 hrs by LC/MS/MS analysis; type: ADME, organism-based, Canis lupus familiaris; design: dose 10 mg/kg, route oral; conditions: in vivo; how it was run: as §3
# Mus musculus [10] = assay: Cmax in mouse assessed as 2-phosphonomethylpentanedioic acid at 30 mg/kg administered via oral gavage measured after 15 mins to 4 hrs by LC/MS/MS analysis; type: ADME, organism-based; design: dose 30 mg/kg, route oral; conditions: in vivo; how it was run: as §2
# Canis familiaris [11] = assay: AUC (0 to t) in beagle dog assessed as 2-phosphonomethylpentanedioic acid at 10 mg/kg administered via oral gavage measured after 30 mins to 8 hrs by LC/MS/MS analysis; type: ADME, organism-based, Canis lupus familiaris; design: dose 10 mg/kg, time upper 8 hr, time lower 0.5 hr, route oral; conditions: in vivo; how it was run: as §3
# [12] = Chemical stability of compound; type: physicochemical
# Plasma [13] = assay: Plasma concentration in rhesus monkey at 10 mg/kg, po measured at 0.25 to 2 hrs post dose; type: ADME, organism-based, Macaca mulatta; conditions: in vivo
# [14] = AUC (0 to t hrs) in mouse at 30 mg/kg administered via oral gavage measured after 15 mins to 4 hrs by LC/MS/MS analysis; type: ADME, organism-based; design: time lower 0.25 hr, dose 30 mg/kg, time upper 4 hr, route oral; conditions: in vivo
# How it was run: (§4)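 Mice were dosed by oral gavage at 30 mg/kg (parent-drug equivalent) in 10 mL/kg. Blood was taken by cardiac puncture at 0, 15 and 30 min and 1, 2 and 4 h, n=3 per time point. Plasma was stored at -80 °C and the released parent drug measured by LC/MS/MS. Cmax and Tmax are observed values; AUC is the log-linear trapezoidal AUClast.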
# [15] = Tmax in mouse at 30 mg/kg administered via oral gavage measured after 15 mins to 4 hrs by LC/MS/MS analysis; type: ADME, organism-based; conditions: in vivo; how it was run: as §4
# [16] = Cmax in mouse at 10 mg/kg administered via oral gavage measured after 15 mins to 4 hrs by LC/MS/MS analysis; type: ADME, organism-based; design: dose 10 mg/kg, route oral; conditions: in vivo
# [17] = AUC (0 to t hrs) in mouse at 10 mg/kg administered via oral gavage measured after 15 mins to 4 hrs by LC/MS/MS analysis; type: ADME, organism-based; design: dose 10 mg/kg, time 0.25-4 hr, route oral; conditions: in vivo
# [18] = Cmax in mouse at 30 mg/kg administered via oral gavage measured after 15 mins to 4 hrs by LC/MS/MS analysis; type: ADME, organism-based; design: dose 30 mg/kg, route oral; conditions: in vivo; how it was run: as §4
Compound,"remaining at 1 h, 10 µM [1] [%]","remaining at 1 h, 10 µM [2] [%]","remaining at 1 h, 10 µM [3] [%]","remaining at 1 h, 10 µM [4] [%]",Drug metabolism (Plasma [5]) [µM],other results
COC(=O)C(CCC(=O)O)CP(=O)(OCOC(=O)C(C)(C)C)OCOC(=O)C(C)(C)C (configuration not stated),82,54,0,0,0.74,
CC(C)OC(=O)OCOC(=O)C(CCC(=O)O)CP(=O)(OCOC(=O)OC(C)C)OCOC(=O)OC(C)C (configuration not stated),48,0,0,0,15.66,Tmax (Mus musculus [6]): 0.5 h; Tmax (Canis familiaris [7]): 1 h; AUCt (Mus musculus [8]): 35.9 µM·h; Cmax (Canis familiaris [9]): 51100 nM; Cmax (Mus musculus [10]): 15100 nM; AUCt (Canis familiaris [11]): 126 µM·h
CC(C)OC(=O)OCOP(=O)(CC(CCC(=O)O)C(=O)O)OCOC(=O)OC(C)C (configuration not stated),,,,,,Stability [12]: Unstable
CCOC(=O)C(CCC(=O)O)CP(=O)(OCOC(=O)OC(C)C)OCOC(=O)OC(C)C (configuration not stated),80,32,0,0,0.49,
COC(=O)CCC(CP(=O)(OCOC(=O)OC(C)C)OCOC(=O)OC(C)C)C(=O)OC (configuration not stated),0,0,0.1,0.1,,
COC(=O)CCC(CP(=O)(OCOC(=O)C(C)(C)C)OCOC(=O)C(C)(C)C)C(=O)OC (configuration not stated),29,0,0,0,,
CCOC(=O)CCC(CP(=O)(O)O)C(=O)OCC (configuration not stated),73,88,59,83,,
CC(C)(C)C(=O)OCOC(=O)C(CCC(=O)O)CP(=O)(OCOC(=O)C(C)(C)C)OCOC(=O)C(C)(C)C (configuration not stated),79,0,0,0,15.8,
CCOC(=O)CCC(CP(=O)(OCOC(=O)C(C)(C)C)OCOC(=O)C(C)(C)C)C(=O)OCC (configuration not stated),18,0,0,0,,
COC(=O)CCC(CP(=O)(O)O)C(=O)OC (configuration not stated),96,103,86,101,,
CCOC(=O)C(CCC(=O)O)CP(=O)(OCOC(=O)C(C)(C)C)OCOC(=O)C(C)(C)C (configuration not stated),61,26,3,0,0.54,
O=C(O)CCC(CP(=O)(O)O)C(=O)O (configuration not stated),83,91,85,100,,concentration (Plasma [13]): 180 nM; AUC(0-t) [14]: 1.94 µM·h; Tmax [15]: 1 h; Cmax [16]: 280 nM; AUC(0-t) [17]: 0.6 µM·h; Cmax [18]: 860 nM
